Fh CTSL1 inh = counter-screen for PFM18AAP inhibitors: inhibitors of F. hepatica cathepsin L1 | recombinant F. hepatica cathepsin L1, Z-Leu-Arg-MCA fluorescence | inhibition, % at 5.96 µM | hit rate 0.49% among 300,000 | AID 1906;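 active = inhibition above the mean of all tested compounds plus 3 SD, set per screening campaign, cut at about 17% in these data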;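 note: 0% = plate median of test compound wells and 100% = 1 µM Z-Phe-Ala-diazomethylketone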
TDP2 absorb = blocks human TDP2 phosphodiesterase activity; AID 720702; inhibition, % at 12.8 µM; recombinant TDP2, T5PNP hydrolysis, p-nitrophenol absorbance 415 nm; O95551; hit rate 0.34% among 370,000;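 active = inhibition above the mean of all tested compounds plus 3 SD, set per campaign, cut at about 25% in these data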;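 note: 0% = DMSO with enzyme and 100% = buffer with substrate but no TDP2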
Target sequence (O95551 whole entry, looked up): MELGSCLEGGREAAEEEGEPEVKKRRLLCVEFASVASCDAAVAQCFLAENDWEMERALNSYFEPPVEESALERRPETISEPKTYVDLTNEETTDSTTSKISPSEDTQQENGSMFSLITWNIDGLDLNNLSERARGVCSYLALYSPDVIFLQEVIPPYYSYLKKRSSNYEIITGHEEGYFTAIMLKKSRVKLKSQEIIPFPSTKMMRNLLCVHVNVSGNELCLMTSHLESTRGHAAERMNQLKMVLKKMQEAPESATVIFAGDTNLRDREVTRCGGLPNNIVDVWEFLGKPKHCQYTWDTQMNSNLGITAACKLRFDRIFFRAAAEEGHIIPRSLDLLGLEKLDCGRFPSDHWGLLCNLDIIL
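test system = human TDP2 enzyme | input = TDP2 enzyme at 120 nM final | medium = 50 mM Tris-HCl pH 7.5 with Mg2+, KCl, DTT, BSA | also added = T5PNP substrate, 5 mM | times = 2 h at 37 °C | technique = epi absorbance | benchmarks = high control without enzyme, low control DMSO plus TDP2 | replication = each compound tested once, singlicate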
PRMT1 FP inh = PRMT1 (human) inhibition, primary screen. Q99873. recombinant PRMT1, activity-based probe fluorescence polarization. inhibition, % at 2.79 µM. hit rate 1.3% among 370,000. AID 652257;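 active = inhibition above about 21% made by adding two undisclosed values, limit read from the data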
PAD4 inh = PAD4 (human) enzyme inhibition | recombinant PAD4, RCA probe fluorescence polarization | inhibition, % at 6.36 µM | hit rate 0.41% among 330,000 | AID 485272;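 active = percent inhibition above a cutoff equal to the mean of all tested compounds plus 3 SD, cut at about 15% in these data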;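 note: 0% = PAD4 with RCA probe and DMSO and 100% = probe without PAD4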
GSTO1 inh = counter-screen for RBBP9 inhibitors: inhibitors of human GSTO1; P78417; recombinant GSTO1, activity-based probe fluorescence polarization; inhibition, % at 5.96 µM; hit rate 1.1% among 300,000; AID 1974;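 active = inhibition above the campaign mean inhibition plus 3 SD, cut at about 35% in these data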;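 note: 0% = GSTO1-1 with DMSO and 100% = wells lacking GSTO1-1 enzyme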
Target sequence (P78417 whole entry, looked up): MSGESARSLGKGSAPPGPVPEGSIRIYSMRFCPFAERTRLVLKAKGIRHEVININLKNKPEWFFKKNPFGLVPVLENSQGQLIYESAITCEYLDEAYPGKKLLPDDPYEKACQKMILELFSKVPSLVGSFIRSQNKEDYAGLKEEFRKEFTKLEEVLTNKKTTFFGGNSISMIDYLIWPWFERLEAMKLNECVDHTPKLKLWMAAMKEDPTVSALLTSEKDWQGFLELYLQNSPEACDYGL
PRMT1 confirm = PRMT1 (human) inhibition, FP confirmation; shares compounds with PRMT1 FP inh; recombinant His-PRMT1, activity-based probe fluorescence polarization; inhibition, % at 2.79 µM; hit rate 42% among 3,300;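 active = mean inhibition across replicates above the hit cutoff derived for the earlier primary screen, cut at about 22% in these data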
* marks the source's active call; other numbers are inactive results; x = no result given. Compounds with a hit are over-represented: about 2.5% of the library has one in this group of screens.

SMILES	Fh CTSL1 inh	TDP2 absorb	PRMT1 FP inh	PAD4 inh	GSTO1 inh	PRMT1 confirm
Cc1c(O)nc(SCC(=O)Nc2cccc(C(F)(F)F)c2)n(-c2ccccc2)c1=O	x	-15.1	94.8*	x	x	75.1*
COC(=O)c1ccc(CSc2n[nH]c(=S)s2)o1	-1.8	-4.7	27.2*	1.5	-4.0	-0.7
COCC(=O)N1CC[C@H]2[C@@H]1c1cc(-c3cccc(OC)c3)ccc1N(C)[C@H]2CO	x	0.3	2.1	x	x	x
CCOC(=O)N1CCN(C(=O)c2ccc3oc(CCCc4ccccc4)nc3c2)CC1	5.3	-2.1	30.7*	-3.0	-0.1	-0.8
CN1CCN(C(=S)C(=O)Nc2ccc(Br)cc2)CC1	-3.3	10.0	72.3*	4.1	3.7	71.9*
Cc1ccc2cc3c(N)c(C(=O)Nc4c(C)[nH]c(=O)[nH]c4=O)sc3nc2c1	4.2	-0.1	31.2*	-2.2	13.6	2.1
O=C1CCCN1CCC1CCN(C2CC(=O)N(Cc3ccc(N4CCCC4=O)cc3)C2=O)CC1 (centres undefined)	3.5	-11.0	92.6*	-4.6	-3.1	7.2
CNC(=O)c1nnsc1S(=O)(=O)c1ccc(Cl)cc1	x	-16.4	77.9*	x	x	72.1*
COc1ccc(C2Nc3ccccc3C(=O)N2Cc2ccc(C)o2)cc1COc1c(C)cccc1C (centres undefined)	x	-4.4	38.7*	x	x	3.0
CCOC1=CC2=C(C(=O)C(Cl)=CC2=O)[C@@H]2CN(S(=O)(=O)c3ccc(C)cc3)[C@@H](c3ccccc3)[C@H]12	x	8.0	50.4*	x	x	90.9*
COCCN=c1scc(-c2ccccc2)n1/N=C/c1c[nH]c2ccccc12	2.2	-5.7	1.8	-0.4	0.8	x
CCCCOCCCNC(=O)C[C@@H]1C[C@]2(C(=O)OCC)CCC3=C2N(CCC3)C1=O	x	8.2	-2.0	x	x	x
COc1ccccc1NC(=O)/C(C#N)=C/C=C/c1ccco1	0.8	-0.3	28.4*	-1.4	6.1	8.5
CC1CCC2C(=O)N(c3cccc(OS(=O)(=O)c4ccccc4)c3)C(=O)C2C1 (centres undefined)	3.9	7.9	1.2	1.1	-15.2	x
CCCSc1nnc(NC(=O)CSc2nc3[nH]c(=O)cc(O)c3s2)s1	x	2.0	7.4	-1.5	x	x
COC(=O)C1=C(O)/C(=C\c2ccc(CNS(=O)(=O)c3ccccc3)o2)N=C1C	5.7	1.4	38.8*	1.9	19.6	15.5
O=C(NC(Cc1c[nH]c2ccccc12)C(=O)OCC(=O)c1cccc2ccccc12)c1cccs1 (centres undefined)	-1.7	1.8	50.3*	1.9	-2.0	-0.7
CCOC(=O)c1ccc(/[N+]([O-])=C/c2ccccc2)cc1	x	0.7	24.8*	0.1	x	9.6
CN1C(=O)CS(=O)c2ccc(C(=O)NC3CC3)cc21 (centres undefined)	0.9	-2.3	37.1*	0.4	3.5	4.0
O=C(CSc1nnc(-c2ccco2)o1)c1ccccc1	2.5	-3.4	19.1	-3.8	18.1	x
CN(c1ccccc1)c1nc(N)c([N+](=O)[O-])c(N2CCCCC2)n1	-0.6	-1.1	0.2	1.0	2.5	x
Cc1cc(C)n2c(=S)[nH]nc2n1	-1.9	-9.8	56.5*	-3.6	2.5	90.8*
NC(N)=NS(=O)(=O)c1ccc(NC(=S)NC(=O)/C=C/c2ccco2)cc1	5.1	21.0	9.0	-8.5	19.2	x
CC(=S)/C=C1\Sc2ccccc2N1C	4.6	1.3	39.3*	-3.5	-7.2	17.1
Cc1ccc(C2=N/C(=C\N3CCCCC3)C(=O)O2)cc1	5.6	-0.4	4.4	-1.6	4.7	x
SMILES	Fh CTSL1 inh	TDP2 absorb	PRMT1 FP inh	PAD4 inh	GSTO1 inh	PRMT1 confirm
Nc1c(C(=O)N2CCCC2)sc2nc(-c3ccccc3)ccc12	1.2	-11.4	34.4*	-0.1	2.3	4.8
O=C(CSC1=NCCN1)NC(c1ccccc1)c1ccccc1	-2.5	11.3	41.2*	11.6	-15.9	26.3*
Cc1nc2ccc(S(=O)(=O)NCC(=O)NCc3ccccc3Cl)cc2s1	x	-0.3	0.5	x	x	x
Cc1c(-c2n[nH]c(=S)n2-c2ccc(C(F)(F)F)cc2)nnn1-c1ccccc1	-1.3	-1.8	30.0*	-5.1	1.6	6.4
Cc1nc(CNS(=O)(=O)c2cccc(F)c2)cs1	-1.5	2.1	-0.5	-0.1	5.7	x
C=CCN(CC#CC1=CCCCC1)Cc1ccccc1	x	-4.5	-0.4	x	x	x
Cc1cc(O)c(N=Cc2cc3c(cc2[N+](=O)[O-])OCO3)cc1C	-0.4	0.1	25.3*	-5.3	34.5	22.4*
O=C(CO)c1c[nH]c2ccccc12	x	-10.1	-0.4	x	x	x
CCOc1ccc(C2C3=C(CCCC3=O)Nc3ccc4ncccc4c32)cc1 (centres undefined)	-3.0	-13.9	-6.3	1.3	6.8	x
Cc1nnc(Sc2cc(NCCO)c([N+](=O)[O-])c3nonc23)s1	x	12.3	84.9*	x	x	88.8*
O=C(/C=C/c1ccco1)NCc1ccc(F)cc1	4.8	-9.0	38.2*	-5.7	-0.3	15.0
O=C(CC1CCCC1)N1CC[C@H]2[C@H](CCCN2Cc2ccc(F)cc2)C1	x	-5.4	0.6	x	x	x
O=c1c2ccccc2sn1-c1cc(S(=O)(=O)N2CCOCC2)ccc1N1CCCC1	-0.3	-9.1	87.8*	-0.1	-9.9	79.6*
CCOc1cc(/C=C2\C(=O)N(Cc3ccc(C)cc3)C(C)=C2C(=O)OC)ccc1O	-0.8	-7.3	41.1*	-5.5	34.6	6.5
O=C1CCCC2=C1C(c1ccc(Br)cc1)c1c([nH]c(=S)[nH]c1=O)N2 (centres undefined)	-0.4	7.0	48.9*	-9.3	-2.2	37.9*
Cn1cc(Br)c(NC(=O)/C=C/C(=O)O)n1	-0.9	3.1	36.0*	3.6	4.8	4.4
CCOC(=O)C1CCN(CC(O)COCc2ccc(Cl)cc2)CC1 (centres undefined)	-2.7	7.0	-1.2	-1.5	-0.6	x
O=S(=O)(Nc1cc(Sc2ncn[nH]2)c(O)c2ccccc12)c1ccccc1	x	70.6*	64.3*	x	x	110.6*
COc1cc(/C=C/C(=O)O)cc(S(=O)(=O)Nc2ccc3nc(C)sc3c2)c1OC	-1.2	6.0	25.3*	-0.8	3.7	27.6*
C[C@@H]1CN([C@H](C)CO)C(=O)c2cc(NC(=O)Nc3ccccc3)ccc2O[C@@H](C)CCCCO[C@H]1CN(C)S(=O)(=O)c1ccc(F)cc1	x	7.2	1.6	x	x	x
CCOC(=O)c1cc2c(ccn2C)n1CC(=O)N(Cc1ccccc1)c1ccc(F)cc1	-0.1	1.8	3.6	3.2	2.0	x
C=C[C@]1(C)C=C2C(=O)[C@@]3(O)OC(=O)[C@@]4(CCCC(C)(C)[C@H]34)[C@@]2(O)CC1	x	-3.0	61.5*	x	x	6.3
O=C(NC1CCCCN(Cc2ccc(Cl)cc2)C1=O)C1C2CC3CC(C2)CC1C3 (centres undefined)	x	12.2	1.9	x	x	x
COC(=O)[C@]12C[C@H](CC(=O)N3CCSCC3)C(=O)N(Cc3ccc(Cl)cc3Cl)C1=C[C@H](C(C)(C)C)O[C@@H]2C	x	-2.3	2.2	x	x	x
CC[C@@H](CCCc1ccc(OC)cc1)CCC(=O)N(c1ccccc1)c1ccccc1	x	7.5	3.1	x	x	x
CC(=O)N[C@@H]1C[C@@H]2O[C@H](CO)CC[C@@H]2O[C@@H]1CCc1ccc(-c2ccc(F)cc2)cc1	x	-3.5	-0.8	x	x	x
